# Test system: HCC 2998
# Assay: Growth inhibition of human HCC 2998 cells assessed as cell growth at 10 uM incubated for 48 hrs by sulforhodamine B assay relative to control
# Assay type: functional
# Conditions: read-out: Activity
# In short: (§1)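 NCI Developmental Therapeutics Program NCI60 panel. Compounds that were active in the 10 µM one-dose screen went on to dose–response testing. Growth at each concentration is expressed relative to untreated control (100%). GI50 (concentration giving 50% of maximal inhibition of proliferation) and TGI (concentration giving total growth inhibition) were derived from the curves.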
row,Compound,growth at 10 µM
1,CC(=O)Nc1ccc(S(=O)(=O)n2ccc(-c3ccc4c(c3)CCC(C)(C)O4)n2)cc1,83.3%
2,CC1(C)CCc2cc(-c3ccn(S(=O)(=O)c4ccc(C(F)(F)F)cc4)n3)ccc2O1,94.4%
3,COc1ccc(-c2ccn(S(=O)(=O)c3ccc(OC)cc3)n2)cc1,88.1%

# Test system: TK-10
# Assay: Growth inhibition of human TK-10 cells assessed as cell growth at 10 uM incubated for 48 hrs by sulforhodamine B assay relative to control
# Assay type: functional
# Conditions: read-out: Activity
# In short: (§2)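 Run by the NCI Developmental Therapeutics Program as part of its 60-line human tumour panel. Each compound tested at a single 10 µM dose. Growth expressed as % relative to untreated control cells (100%).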
row,Compound,growth at 10 µM
1,CC(=O)Nc1ccc(S(=O)(=O)n2ccc(-c3ccc4c(c3)CCC(C)(C)O4)n2)cc1,55.1%

# Test system: SW-620
# Assay: Growth inhibition of human SW-620 cells assessed as cell growth at 10 uM incubated for 48 hrs by sulforhodamine B assay relative to control
# Assay type: functional
# Conditions: read-out: Activity
# In short: as §2
row,Compound,growth at 10 µM
1,CC(=O)Nc1ccc(S(=O)(=O)n2ccc(-c3ccc4c(c3)CCC(C)(C)O4)n2)cc1,82.5%
2,CC1(C)CCc2cc(-c3ccn(S(=O)(=O)c4ccc(C(F)(F)F)cc4)n3)ccc2O1,90.2%
3,COc1ccc(-c2ccn(S(=O)(=O)c3ccc(OC)cc3)n2)cc1,82.1%

# Test system: 786-0
# Assay: Growth inhibition of human 786-0 cells assessed as cell growth at 10 uM incubated for 48 hrs by sulforhodamine B assay relative to control
# Assay type: functional
# Conditions: read-out: Activity
# In short: as §1
row,Compound,growth at 10 µM
1,CC(=O)Nc1ccc(S(=O)(=O)n2ccc(-c3ccc4c(c3)CCC(C)(C)O4)n2)cc1,79.8%
2,CC1(C)CCc2cc(-c3ccn(S(=O)(=O)c4ccc(C(F)(F)F)cc4)n3)ccc2O1,82.5%
3,COc1ccc(-c2ccn(S(=O)(=O)c3ccc(OC)cc3)n2)cc1,80.2%

# Test system: SR
# Assay: Growth inhibition of human SR cells assessed as cell growth at 10 uM incubated for 48 hrs by sulforhodamine B assay relative to control
# Assay type: functional
# Conditions: read-out: Activity
# In short: as §2
row,Compound,growth at 10 µM
1,CC(=O)Nc1ccc(S(=O)(=O)n2ccc(-c3ccc4c(c3)CCC(C)(C)O4)n2)cc1,56.4%
2,CC1(C)CCc2cc(-c3ccn(S(=O)(=O)c4ccc(C(F)(F)F)cc4)n3)ccc2O1,69.8%
3,COc1ccc(-c2ccn(S(=O)(=O)c3ccc(OC)cc3)n2)cc1,57.8%

# Test system: NCI-H522
# Assay: Growth inhibition of human NCI-H522 cells assessed as cell growth at 10 uM incubated for 48 hrs by sulforhodamine B assay relative to control
# Assay type: functional
# Conditions: read-out: Activity
# In short: (§3)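 Submitted to the NCI Developmental Therapeutics Program for the NCI60 human tumour cell line panel. First screen at a single 10 µM concentration. Read-out is growth relative to untreated control cells set at 100%.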
row,Compound,growth at 10 µM
1,CC(=O)Nc1ccc(S(=O)(=O)n2ccc(-c3ccc4c(c3)CCC(C)(C)O4)n2)cc1,54%

# Test system: OVCAR-8
# Assay: Growth inhibition of human OVCAR-8 cells assessed as cell growth at 10 uM incubated for 48 hrs by sulforhodamine B assay relative to control
# Assay type: functional
# Conditions: read-out: Activity
# In short: as §2
row,Compound,growth at 10 µM
1,CC(=O)Nc1ccc(S(=O)(=O)n2ccc(-c3ccc4c(c3)CCC(C)(C)O4)n2)cc1,69.4%
2,CC1(C)CCc2cc(-c3ccn(S(=O)(=O)c4ccc(C(F)(F)F)cc4)n3)ccc2O1,90.9%
3,COc1ccc(-c2ccn(S(=O)(=O)c3ccc(OC)cc3)n2)cc1,89.2%

# Test system: COLO 205
# Assay: Growth inhibition of human COLO 205 cells assessed as cell growth at 10 uM incubated for 48 hrs by sulforhodamine B assay relative to control
# Assay type: functional
# Conditions: read-out: Activity
# In short: as §1
row,Compound,growth at 10 µM
1,CC(=O)Nc1ccc(S(=O)(=O)n2ccc(-c3ccc4c(c3)CCC(C)(C)O4)n2)cc1,88.8%
2,CC1(C)CCc2cc(-c3ccn(S(=O)(=O)c4ccc(C(F)(F)F)cc4)n3)ccc2O1,108%
3,COc1ccc(-c2ccn(S(=O)(=O)c3ccc(OC)cc3)n2)cc1,118%

# Test system: K562
# Assay: Growth inhibition of human K562 cells assessed as cell growth at 10 uM incubated for 48 hrs by sulforhodamine B assay relative to control
# Assay type: functional
# Conditions: read-out: Activity
# In short: as §3
row,Compound,growth at 10 µM
1,CC(=O)Nc1ccc(S(=O)(=O)n2ccc(-c3ccc4c(c3)CCC(C)(C)O4)n2)cc1,36.7%
2,CC1(C)CCc2cc(-c3ccn(S(=O)(=O)c4ccc(C(F)(F)F)cc4)n3)ccc2O1,76.8%
3,COc1ccc(-c2ccn(S(=O)(=O)c3ccc(OC)cc3)n2)cc1,57%

# Test system: OVCAR-4
# Assay: Growth inhibition of human OVCAR-4 cells assessed as cell growth at 10 uM incubated for 48 hrs by sulforhodamine B assay relative to control
# Assay type: functional
# Conditions: read-out: Activity
# In short: as §2
row,Compound,growth at 10 µM
1,CC(=O)Nc1ccc(S(=O)(=O)n2ccc(-c3ccc4c(c3)CCC(C)(C)O4)n2)cc1,46.2%
2,CC1(C)CCc2cc(-c3ccn(S(=O)(=O)c4ccc(C(F)(F)F)cc4)n3)ccc2O1,71.3%
3,COc1ccc(-c2ccn(S(=O)(=O)c3ccc(OC)cc3)n2)cc1,63%

# Test system: T47D
# Assay: Growth inhibition of human T47D cells assessed as cell growth at 10 uM incubated for 48 hrs by sulforhodamine B assay relative to control
# Assay type: functional
# Conditions: read-out: Activity
# In short: as §2
row,Compound,growth at 10 µM
1,CC(=O)Nc1ccc(S(=O)(=O)n2ccc(-c3ccc4c(c3)CCC(C)(C)O4)n2)cc1,31.1%
2,CC1(C)CCc2cc(-c3ccn(S(=O)(=O)c4ccc(C(F)(F)F)cc4)n3)ccc2O1,63.9%
3,COc1ccc(-c2ccn(S(=O)(=O)c3ccc(OC)cc3)n2)cc1,58.8%

# Test system: LOX IMVI
# Assay: Growth inhibition of human LOX IMVI cells assessed as cell growth at 10 uM incubated for 48 hrs by sulforhodamine B assay relative to control
# Assay type: functional
# Conditions: read-out: Activity
# In short: as §3
row,Compound,growth at 10 µM
1,CC(=O)Nc1ccc(S(=O)(=O)n2ccc(-c3ccc4c(c3)CCC(C)(C)O4)n2)cc1,64.1%
2,CC1(C)CCc2cc(-c3ccn(S(=O)(=O)c4ccc(C(F)(F)F)cc4)n3)ccc2O1,98.6%
3,COc1ccc(-c2ccn(S(=O)(=O)c3ccc(OC)cc3)n2)cc1,88.8%

# Test system: DU-145
# Assay: Growth inhibition of human DU-145 cells assessed as cell growth at 10 uM incubated for 48 hrs by sulforhodamine B assay relative to control
# Assay type: functional
# Conditions: read-out: Activity
# In short: as §1
row,Compound,growth at 10 µM
1,CC(=O)Nc1ccc(S(=O)(=O)n2ccc(-c3ccc4c(c3)CCC(C)(C)O4)n2)cc1,83.5%
2,CC1(C)CCc2cc(-c3ccn(S(=O)(=O)c4ccc(C(F)(F)F)cc4)n3)ccc2O1,103%
3,COc1ccc(-c2ccn(S(=O)(=O)c3ccc(OC)cc3)n2)cc1,93.9%

# Test system: RPMI-8226
# Assay: Growth inhibition of human RPMI-8226 cells assessed as cell growth at 10 uM incubated for 48 hrs by sulforhodamine B assay relative to control
# Assay type: functional
# Conditions: read-out: Activity
# In short: as §2
row,Compound,growth at 10 µM
1,CC(=O)Nc1ccc(S(=O)(=O)n2ccc(-c3ccc4c(c3)CCC(C)(C)O4)n2)cc1,43.7%
2,CC1(C)CCc2cc(-c3ccn(S(=O)(=O)c4ccc(C(F)(F)F)cc4)n3)ccc2O1,76.6%
3,COc1ccc(-c2ccn(S(=O)(=O)c3ccc(OC)cc3)n2)cc1,58.7%

# Test system: NCI-H23
# Assay: Growth inhibition of human NCI-H23 cells assessed as cell growth at 10 uM incubated for 48 hrs by sulforhodamine B assay relative to control
# Assay type: functional
# Conditions: read-out: Activity
# In short: as §3
row,Compound,growth at 10 µM
1,CC(=O)Nc1ccc(S(=O)(=O)n2ccc(-c3ccc4c(c3)CCC(C)(C)O4)n2)cc1,56.6%
2,CC1(C)CCc2cc(-c3ccn(S(=O)(=O)c4ccc(C(F)(F)F)cc4)n3)ccc2O1,83.1%
3,COc1ccc(-c2ccn(S(=O)(=O)c3ccc(OC)cc3)n2)cc1,79.8%

# Test system: SF-268
# Assay: Growth inhibition of human SF-268 cells assessed as cell growth at 10 uM incubated for 48 hrs by sulforhodamine B assay relative to control
# Assay type: functional
# Conditions: read-out: Activity
# In short: as §2
row,Compound,growth at 10 µM
1,CC(=O)Nc1ccc(S(=O)(=O)n2ccc(-c3ccc4c(c3)CCC(C)(C)O4)n2)cc1,77.2%
2,CC1(C)CCc2cc(-c3ccn(S(=O)(=O)c4ccc(C(F)(F)F)cc4)n3)ccc2O1,104%
3,COc1ccc(-c2ccn(S(=O)(=O)c3ccc(OC)cc3)n2)cc1,95.6%

# Test system: MDA-MB-231
# Assay: Growth inhibition of human MDA-MB-231 cells assessed as cell growth at 10 uM incubated for 48 hrs by sulforhodamine B assay relative to control
# Assay type: functional
# Conditions: read-out: Activity
# In short: as §3
row,Compound,growth at 10 µM
1,CC(=O)Nc1ccc(S(=O)(=O)n2ccc(-c3ccc4c(c3)CCC(C)(C)O4)n2)cc1,88.6%
2,CC1(C)CCc2cc(-c3ccn(S(=O)(=O)c4ccc(C(F)(F)F)cc4)n3)ccc2O1,112%
3,COc1ccc(-c2ccn(S(=O)(=O)c3ccc(OC)cc3)n2)cc1,96.2%

# Test system: MCF7
# Assay: Growth inhibition of human MCF7 cells assessed as cell growth at 10 uM incubated for 48 hrs by sulforhodamine B assay relative to control
# Assay type: functional
# Conditions: read-out: Activity
# In short: as §3
row,Compound,growth at 10 µM
1,CC(=O)Nc1ccc(S(=O)(=O)n2ccc(-c3ccc4c(c3)CCC(C)(C)O4)n2)cc1,66.2%
2,CC1(C)CCc2cc(-c3ccn(S(=O)(=O)c4ccc(C(F)(F)F)cc4)n3)ccc2O1,84.9%
3,COc1ccc(-c2ccn(S(=O)(=O)c3ccc(OC)cc3)n2)cc1,97.9%

# Test system: SK-MEL-2
# Assay: Growth inhibition of human SK-MEL-2 cells assessed as cell growth at 10 uM incubated for 48 hrs by sulforhodamine B assay relative to control
# Assay type: functional
# Conditions: read-out: Activity
# In short: as §2
row,Compound,growth at 10 µM
1,CC(=O)Nc1ccc(S(=O)(=O)n2ccc(-c3ccc4c(c3)CCC(C)(C)O4)n2)cc1,53.5%

# Test system: ACHN
# Assay: Growth inhibition of human ACHN cells assessed as cell growth at 10 uM incubated for 48 hrs by sulforhodamine B assay relative to control
# Assay type: functional
# Conditions: read-out: Activity
# In short: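 NCI Developmental Therapeutics Program NCI60 human tumour cell line panel, one-dose primary screen with every compound at 10 µM. Growth is expressed as % of untreated control cells (100%).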
row,Compound,growth at 10 µM
1,CC(=O)Nc1ccc(S(=O)(=O)n2ccc(-c3ccc4c(c3)CCC(C)(C)O4)n2)cc1,79.3%
2,CC1(C)CCc2cc(-c3ccn(S(=O)(=O)c4ccc(C(F)(F)F)cc4)n3)ccc2O1,101%
3,COc1ccc(-c2ccn(S(=O)(=O)c3ccc(OC)cc3)n2)cc1,90.6%

# Test system: CAKI-1
# Assay: Growth inhibition of human CAKI-1 cells assessed as cell growth at 10 uM incubated for 48 hrs by sulforhodamine B assay relative to control
# Assay type: functional
# Conditions: read-out: Activity
# In short: as §1
row,Compound,growth at 10 µM
1,CC(=O)Nc1ccc(S(=O)(=O)n2ccc(-c3ccc4c(c3)CCC(C)(C)O4)n2)cc1,48.8%
2,CC1(C)CCc2cc(-c3ccn(S(=O)(=O)c4ccc(C(F)(F)F)cc4)n3)ccc2O1,76.7%
3,COc1ccc(-c2ccn(S(=O)(=O)c3ccc(OC)cc3)n2)cc1,66.2%

# Test system: SNB-19
# Assay: Growth inhibition of human SNB-19 cells assessed as cell growth at 10 uM incubated for 48 hrs by sulforhodamine B assay relative to control
# Assay type: functional
# Conditions: read-out: Activity
# In short: as §2
row,Compound,growth at 10 µM
1,CC(=O)Nc1ccc(S(=O)(=O)n2ccc(-c3ccc4c(c3)CCC(C)(C)O4)n2)cc1,73.3%
2,CC1(C)CCc2cc(-c3ccn(S(=O)(=O)c4ccc(C(F)(F)F)cc4)n3)ccc2O1,113%
3,COc1ccc(-c2ccn(S(=O)(=O)c3ccc(OC)cc3)n2)cc1,96.8%

# Source: ChEMBL document CHEMBL4715736, “Identification of anticancer agents based on the thieno[2,3-b]pyridine and 1H-pyrazole molecular scaffolds” (2016)
